According to ChEMBL document CHEMBL1139503, “Varenicline: an alpha4beta2 nicotinic receptor partial agonist for smoking cessation” (J Med Chem, 2005):
pKi: −log10 of the molar value.

Tests used:
[1] = target: Neuronal acetylcholine receptor subunit alpha-7 (Rattus norvegicus, UniProt Q05941); assay: Inhibition of [125I]alpha-bungarotoxin binding to nicotinic acetylcholine receptor alpha-7 subunit in rat GH4C1 cells; format: cell-based, GH4-C1
[2] = target: Acetylcholine receptor (Torpedo californica, UniProt P02710+P02712+P02714+P02718); assay: Inhibition of [125I]alpha-bungarotoxin binding to nicotinic acetylcholine receptor alpha1 beta gamma delta of electroplax; format: protein-complex assay
Summary of the method: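 Competition binding with [125I]-α-bungarotoxin on electroplax membranes; N = 3 determinations.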

[3] = target: T1, Neuronal acetylcholine receptor; alpha4/beta2 (Homo sapiens) (UniProt P17787+P43681); assay: Percent antagonist activity against 10 uM nicotine at human nicotinic acetylcholine receptor alpha4-beta2 at 10 uM; format: functional
[4] = target: T1, Neuronal acetylcholine receptor; alpha4/beta2 (Homo sapiens); assay: Percent agonist activity relative to 10 uM (-)-nicotine at human nicotinic acetylcholine receptor alpha4-beta2 at 10 uM; format: functional
Summary of the method: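 Electrophysiology in Xenopus oocytes expressing human α4β2 nAChR. Compound applied alone at 10 µM. Current compared with the response to 10 µM (-)-nicotine (chosen over EC50 level to limit desensitization) and expressed as percent; N = 3, SEM ≤10%.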

[5] = target: Neuronal acetylcholine receptor; alpha3/beta4 (Homo sapiens, UniProt P30926+P32297); assay: Inhibition of [3H]epibatidine binding to nicotinic acetylcholine receptor alpha3-beta4 of human IMR32 cells; format: cell-based, IMR-32
Summary of the method: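 Displacement of [3H]-epibatidine from IMR32 cell preparations; N = 3 determinations.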

[6] = target: Neuronal acetylcholine receptor; alpha4/beta2 (Rattus norvegicus, UniProt P09483+P12390); assay: Inhibition of [3H]nicotine binding to nicotinic acetylcholine receptor alpha4-beta2 of rat cortex
Summary of the method: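 Radioligand displacement in rat cortex tissue; N = 3 determinations.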

Neuronal acetylcholine receptor; alpha3/beta4, sequence (P30926 whole entry): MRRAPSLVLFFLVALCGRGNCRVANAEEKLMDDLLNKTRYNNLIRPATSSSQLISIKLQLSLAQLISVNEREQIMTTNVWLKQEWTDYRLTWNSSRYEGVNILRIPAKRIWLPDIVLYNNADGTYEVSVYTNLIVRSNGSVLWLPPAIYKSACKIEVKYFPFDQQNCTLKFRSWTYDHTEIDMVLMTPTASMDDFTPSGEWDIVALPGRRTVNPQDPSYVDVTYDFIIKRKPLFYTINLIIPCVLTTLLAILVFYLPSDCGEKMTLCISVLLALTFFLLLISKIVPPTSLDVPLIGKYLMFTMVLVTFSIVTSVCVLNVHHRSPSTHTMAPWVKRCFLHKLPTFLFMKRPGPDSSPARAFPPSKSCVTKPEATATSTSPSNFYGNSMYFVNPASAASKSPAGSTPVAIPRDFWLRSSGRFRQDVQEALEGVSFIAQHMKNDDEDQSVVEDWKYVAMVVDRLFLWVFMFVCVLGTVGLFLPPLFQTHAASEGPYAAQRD
Neuronal acetylcholine receptor; alpha3/beta4, sequence (P32297 whole entry): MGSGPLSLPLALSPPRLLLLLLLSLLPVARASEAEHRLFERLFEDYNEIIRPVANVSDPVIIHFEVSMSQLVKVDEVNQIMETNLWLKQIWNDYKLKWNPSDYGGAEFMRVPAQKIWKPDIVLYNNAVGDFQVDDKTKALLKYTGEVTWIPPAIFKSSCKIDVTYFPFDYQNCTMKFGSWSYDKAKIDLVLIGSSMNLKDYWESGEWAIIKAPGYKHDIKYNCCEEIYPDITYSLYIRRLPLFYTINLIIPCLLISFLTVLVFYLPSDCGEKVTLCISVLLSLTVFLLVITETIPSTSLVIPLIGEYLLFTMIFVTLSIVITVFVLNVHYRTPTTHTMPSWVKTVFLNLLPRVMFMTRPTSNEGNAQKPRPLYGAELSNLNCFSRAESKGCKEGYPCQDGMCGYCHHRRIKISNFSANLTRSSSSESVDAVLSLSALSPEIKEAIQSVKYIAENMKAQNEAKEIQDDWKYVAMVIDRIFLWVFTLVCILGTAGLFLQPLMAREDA
Neuronal acetylcholine receptor subunit alpha-7, sequence (Q05941 whole entry): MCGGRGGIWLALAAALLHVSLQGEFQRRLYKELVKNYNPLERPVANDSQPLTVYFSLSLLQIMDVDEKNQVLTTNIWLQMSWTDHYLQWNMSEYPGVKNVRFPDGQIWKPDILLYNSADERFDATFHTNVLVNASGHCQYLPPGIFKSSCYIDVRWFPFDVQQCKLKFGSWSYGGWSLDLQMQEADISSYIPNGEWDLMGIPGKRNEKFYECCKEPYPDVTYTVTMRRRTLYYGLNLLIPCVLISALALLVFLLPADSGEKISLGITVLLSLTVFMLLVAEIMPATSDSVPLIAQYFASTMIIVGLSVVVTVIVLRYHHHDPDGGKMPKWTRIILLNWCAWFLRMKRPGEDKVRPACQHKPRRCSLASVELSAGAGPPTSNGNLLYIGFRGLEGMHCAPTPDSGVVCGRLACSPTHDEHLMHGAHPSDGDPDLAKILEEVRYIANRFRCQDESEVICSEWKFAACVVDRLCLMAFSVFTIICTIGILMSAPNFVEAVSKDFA
Neuronal acetylcholine receptor; alpha4/beta2, sequence (P09483 whole entry): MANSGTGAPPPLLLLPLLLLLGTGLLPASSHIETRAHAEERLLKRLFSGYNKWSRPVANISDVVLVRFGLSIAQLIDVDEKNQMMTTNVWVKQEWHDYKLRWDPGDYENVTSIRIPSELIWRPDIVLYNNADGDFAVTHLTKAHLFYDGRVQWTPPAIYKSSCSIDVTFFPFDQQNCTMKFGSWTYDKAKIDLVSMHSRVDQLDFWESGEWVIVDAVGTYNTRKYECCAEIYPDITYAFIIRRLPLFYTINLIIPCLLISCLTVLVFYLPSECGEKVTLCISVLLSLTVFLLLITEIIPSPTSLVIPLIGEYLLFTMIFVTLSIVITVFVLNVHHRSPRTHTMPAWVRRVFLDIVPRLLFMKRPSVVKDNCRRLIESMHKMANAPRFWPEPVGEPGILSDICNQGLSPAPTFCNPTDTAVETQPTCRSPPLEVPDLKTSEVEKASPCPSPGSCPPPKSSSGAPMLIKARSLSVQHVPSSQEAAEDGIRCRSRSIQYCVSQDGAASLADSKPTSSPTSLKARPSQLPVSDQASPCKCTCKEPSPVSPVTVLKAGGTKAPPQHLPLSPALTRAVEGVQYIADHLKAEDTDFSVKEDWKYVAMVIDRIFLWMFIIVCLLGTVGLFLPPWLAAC
Neuronal acetylcholine receptor; alpha4/beta2, sequence (P12390 whole entry): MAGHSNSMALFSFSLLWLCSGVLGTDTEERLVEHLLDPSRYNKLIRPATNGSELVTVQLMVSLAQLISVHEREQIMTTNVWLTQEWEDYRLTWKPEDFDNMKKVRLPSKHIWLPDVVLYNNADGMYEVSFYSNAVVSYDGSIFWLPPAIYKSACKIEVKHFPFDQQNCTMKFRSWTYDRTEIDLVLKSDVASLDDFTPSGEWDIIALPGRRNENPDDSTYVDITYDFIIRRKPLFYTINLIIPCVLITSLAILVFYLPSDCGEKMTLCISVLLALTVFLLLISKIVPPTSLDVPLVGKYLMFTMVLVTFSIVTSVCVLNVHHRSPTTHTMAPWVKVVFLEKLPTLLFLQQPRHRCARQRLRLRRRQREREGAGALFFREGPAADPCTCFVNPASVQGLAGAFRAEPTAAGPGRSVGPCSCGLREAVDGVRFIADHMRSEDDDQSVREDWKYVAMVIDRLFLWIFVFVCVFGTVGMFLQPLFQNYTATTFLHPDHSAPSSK
Acetylcholine receptor, sequence (P02710 whole entry): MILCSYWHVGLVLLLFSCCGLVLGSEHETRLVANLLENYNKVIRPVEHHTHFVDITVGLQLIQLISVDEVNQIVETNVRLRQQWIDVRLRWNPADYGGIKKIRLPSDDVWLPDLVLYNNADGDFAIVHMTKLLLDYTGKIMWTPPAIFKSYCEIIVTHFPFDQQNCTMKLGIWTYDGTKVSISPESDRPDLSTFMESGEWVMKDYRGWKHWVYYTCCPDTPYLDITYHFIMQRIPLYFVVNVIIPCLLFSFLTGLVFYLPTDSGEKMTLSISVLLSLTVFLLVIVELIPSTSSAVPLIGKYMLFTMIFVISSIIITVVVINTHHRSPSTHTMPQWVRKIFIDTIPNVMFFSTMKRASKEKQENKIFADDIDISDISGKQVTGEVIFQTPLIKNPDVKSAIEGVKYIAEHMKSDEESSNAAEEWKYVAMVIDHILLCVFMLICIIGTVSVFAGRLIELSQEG
Acetylcholine receptor, sequence (P02712 whole entry): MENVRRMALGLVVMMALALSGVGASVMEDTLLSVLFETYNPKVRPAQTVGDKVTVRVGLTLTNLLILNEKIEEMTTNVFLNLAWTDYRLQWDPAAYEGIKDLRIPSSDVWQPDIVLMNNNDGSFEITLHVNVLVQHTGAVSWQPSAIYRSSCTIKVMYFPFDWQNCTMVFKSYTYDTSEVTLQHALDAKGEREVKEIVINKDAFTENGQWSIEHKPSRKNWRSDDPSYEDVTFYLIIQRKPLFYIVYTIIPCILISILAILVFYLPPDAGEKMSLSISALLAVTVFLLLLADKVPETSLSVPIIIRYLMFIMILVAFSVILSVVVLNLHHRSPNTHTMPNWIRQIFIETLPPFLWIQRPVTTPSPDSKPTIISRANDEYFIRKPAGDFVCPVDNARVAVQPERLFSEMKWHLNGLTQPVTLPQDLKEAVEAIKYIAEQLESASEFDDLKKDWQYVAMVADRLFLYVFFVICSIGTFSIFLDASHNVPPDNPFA
Acetylcholine receptor, sequence (P02718 whole entry): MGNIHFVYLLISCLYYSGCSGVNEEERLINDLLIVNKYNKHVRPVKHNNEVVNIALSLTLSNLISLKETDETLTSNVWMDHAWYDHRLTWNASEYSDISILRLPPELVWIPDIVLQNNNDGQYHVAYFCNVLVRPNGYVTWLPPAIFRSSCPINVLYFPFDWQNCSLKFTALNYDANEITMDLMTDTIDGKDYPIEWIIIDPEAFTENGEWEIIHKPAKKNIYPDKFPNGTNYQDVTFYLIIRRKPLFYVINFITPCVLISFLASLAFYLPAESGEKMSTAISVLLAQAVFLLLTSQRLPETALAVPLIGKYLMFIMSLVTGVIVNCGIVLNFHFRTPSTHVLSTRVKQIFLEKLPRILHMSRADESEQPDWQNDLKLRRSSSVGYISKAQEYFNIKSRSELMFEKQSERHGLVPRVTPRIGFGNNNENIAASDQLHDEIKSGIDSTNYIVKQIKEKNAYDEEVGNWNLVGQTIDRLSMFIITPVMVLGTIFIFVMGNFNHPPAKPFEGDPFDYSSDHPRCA
Acetylcholine receptor, sequence (P02714 whole entry): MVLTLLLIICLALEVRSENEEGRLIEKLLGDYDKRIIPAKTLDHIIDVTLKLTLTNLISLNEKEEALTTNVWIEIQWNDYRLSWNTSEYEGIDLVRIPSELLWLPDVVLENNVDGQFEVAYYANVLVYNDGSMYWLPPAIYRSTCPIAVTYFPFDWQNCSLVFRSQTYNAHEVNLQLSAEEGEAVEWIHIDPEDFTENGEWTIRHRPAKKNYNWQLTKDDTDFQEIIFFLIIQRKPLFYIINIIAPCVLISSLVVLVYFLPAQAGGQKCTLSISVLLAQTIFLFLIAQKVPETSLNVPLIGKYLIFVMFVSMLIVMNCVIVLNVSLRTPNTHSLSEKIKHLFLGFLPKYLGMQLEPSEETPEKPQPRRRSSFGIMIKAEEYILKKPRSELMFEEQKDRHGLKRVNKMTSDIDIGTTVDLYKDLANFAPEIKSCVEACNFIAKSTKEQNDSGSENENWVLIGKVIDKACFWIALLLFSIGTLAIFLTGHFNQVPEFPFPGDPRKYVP

Row | SMILES | pKi [1] | pKi [2] | inhibition [3] [%] | Response [4] [%] | pKi [5] | pKi [6]
1 | O=c1cccc2n1C[C@@H]1CNC[C@H]2C1 (single isomer, unassigned) [CYTISINICLINE] | 5.38 | 6.60 | 30 | 56 | 6.08 | 9.77
2 | c1ccc2c(c1)C1CNCC2C1 | < 5.30 | 6.43 | 35 | 0 | 5.55 | 7.70
3 | CN1CCC[C@H]1c1cccnc1 [NICOTINE] | – | 5.20 | – | 100 | – | –
4 | O=[N+]([O-])c1ccc2c(c1)C1CNCC2C1 (racemic) | 5.13 | 6.16 | 20 | 65 | 6.68 | 9.12
5 | c1cnc2cc3c(cc2n1)[C@@H]1CNC[C@H]3C1 | 6.49 | 5.45 | 34 | 68 | – | 10.22
